Assay [1] deals with HL-60. The assay is described as follows: Cytotoxicity against human HL60 cells assessed as cell viability after 72 hrs by MTT assay. Type of assay: functional, cell-based. Particulars: HL-60, 72 h. Put shortly:
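HL-60 myeloid leukemia cells in RPMI 1640 with 10% heat-inactivated FBS, penicillin/streptomycin, 37 °C, 5% CO2. Exponentially growing cells (1 × 10⁴/well) exposed to 0.3–100 µM glycoside (100 mM DMSO stocks) for 72 h. MTT read at 570 nm. Survival taken as percent of control absorbance. IC50 from concentration–response curves fitted per experiment (DeLean equation). Triplicate determinations.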
For orientation: Formazan colour is commonly taken as a measure of viable cells.

Assay [2] has as its system HL-60. Briefly: Induction of apoptosis in human HL60 cells assessed as caspase 3/7 activation measuring cleavage of tetrapeptide DEVD-pNA at 1 to 10 uM after 24 hrs. Type of assay: functional, cell-based. The gist of the method: (§1)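 HL-60 cells treated with increasing glycoside concentrations and harvested at 24 h. Lysates assayed colorimetrically with DEVD-pNA (caspase-3/7), IETD-pNA (caspase-8) and LEHD-pNA (caspase-9). Activity expressed as fold increase over control, mean ± SE. Two independent experiments, each in duplicate.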

Assay [3] has as its system HL-60. The assay is described as follows: Induction of apoptosis in human HL60 cells assessed as fragmented chromatin at 10 uM after 24 hrs by Hoechst 33258 staining method. Type of assay: functional, cell-based. The gist of the method:
(§2)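 Nuclear chromatin condensation and fragmentation in HL-60 cells scored by fluorescent microscopy after Hoechst 33258 staining. Treated cells compared with control cells.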

The test system of assay [4] is HL-60. The assay is described as follows: Induction of apoptosis in human HL60 cells assessed as caspase 8 activation measuring cleavage of tetrapeptide IETD-pNA at 1 to 10 uM after 24 hrs. The class given is functional, cell-based. The gist of the method: as §1
For assay [5], the system named is HL-60. The assay is described as follows: Induction of apoptosis in human HL60 cells assessed as increase in hypodiploid cells at sub-G1 fraction at 10 uM after 24 hrs by propidium iodide based flow cytometry relative to control. The class given is functional. Put shortly:
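HL-60 cells incubated with 10 µM glycoside for 24 h, labelled with propidium iodide and analysed by flow cytometry. Hypodiploid (sub-G1) fraction compared with control cells.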
Background: In flow cytometry, cells or beads pass a laser one at a time.

In assay [6] the test system is HL-60. The assay is described as follows: Induction of apoptosis in human HL60 cells assessed as morphological changes at 10 uM after 24 hrs by phase contrast microscopy. Type of assay: functional, cell-based. The gist of the method:
(§3)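 HL-60 cells cultured in RPMI 1640/10% FBS at 37 °C, 5% CO2. Treated with 10 µM glycoside for 24 h. Representative fields examined by inverted phase contrast microscopy for morphology and growth.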

Assay [7] relates to HL-60. The assay is described as follows: Induction of apoptosis in human HL60 cells assessed as condensed chromatin at 10 uM after 24 hrs by Hoechst 33258 staining method. The class given is functional, cell-based. The gist of the method: as §2
For assay [8], the system named is HL-60. Briefly: Growth inhibition in human HL60 cells at 10 uM after 24 hrs by phase contrast microscopy. The class given is functional, cell-based. Put shortly: as §3
Assay [9] relates to HL-60. Briefly: Induction of apoptosis in human HL60 cells assessed as caspase 9 activation measuring cleavage of tetrapeptide LEHD-pNA at 1 to 10 uM after 24 hrs. Type of assay: functional, cell-based. The gist of the method: as §1

Active and inactive are the calls of the source. The calls are words filed in the database; no cut-off is given here. A value given as a limit tells only on which side of the number the result lay.

For orientation: IC50 means the midpoint of a concentration-inhibition curve. For the molecule `C[C@@H]1CC[C@@]2(OC1)O[C@H]1C[C@H]3[C@@H]4CC(=O)[C@@]5(O)C[C@@H](O[C@@H]6O[C@@H]7CO[C@@H](c8ccccc8)O[C@H]7[C@H](OC(=O)C(C)(C)C)[C@H]6O)CC[C@]5(C)[C@H]4CC[C@]3(C)[C@H]1[C@@H]2C`, the IC50 with HL-60 [1] amounted to 3.3 µM. In the case of `C[C@@H]1CC[C@@]2(OC1)O[C@H]1C[C@H]3[C@@H]4CC[C@H]5C[C@@H](O[C@@H]6O[C@H](CO)[C@@H](O)[C@H](O)[C@H]6O[C@@H]6O[C@@H](C)[C@H](O)[C@@H](O)[C@H]6O)CC[C@]5(C)[C@H]4CC(=O)[C@]3(C)[C@H]1[C@@H]2C`, in the assay on HL-60 [1], the half-maximal inhibitory concentration (IC50) was greater than 100 µM. Regarding `C[C@@H]1CC[C@@]2(OC1)O[C@H]1C[C@H]3[C@@H]4CC(=O)[C@@]5(O)C[C@@H](O[C@@H]6O[C@H](CO)[C@@H](O[C@@H]7O[C@@H](C)[C@H](O)[C@@H](O)[C@H]7O)[C@H](O)[C@H]6O[C@@H]6O[C@@H](C)[C@H](O)[C@@H](O)[C@H]6O)CC[C@]5(C)[C@H]4CC[C@]3(C)[C@H]1[C@@H]2C`, the concentration for half-maximal inhibition (IC50) with HL-60 [1] was greater than 100 µM. The same measure, in the same setting: in the case of `C[C@@H]1CC[C@@]2(OC1)O[C@H]1C[C@H]3[C@@H]4CC(=O)[C@@]5(O)C[C@@H](O[C@@H]6O[C@H](CO)[C@@H](O)[C@H](O)[C@H]6O[C@@H]6O[C@@H](C)[C@H](O)[C@@H](O)[C@H]6O)CC[C@]5(C)[C@H]4CC[C@]3(C)[C@H]1[C@@H]2C` it was 86.7 µM. Turning to `C[C@@H]1CC[C@@]2(OC1)O[C@H]1C[C@H]3[C@@H]4CC(=O)[C@@]5(O)C[C@@H](O[C@@H]6O[C@H](COC(=O)C(C)(C)C)[C@@H](O)[C@H](OC(=O)C(C)(C)C)[C@H]6O)CC[C@]5(C)[C@H]4CC[C@]3(C)[C@H]1[C@@H]2C`, the result with HL-60 [2], with HL-60 [3], with HL-60 [4], with HL-60 [6], in the assay on HL-60 [7] and in the assay with HL-60 [9] was Active. Besides, in the assay on HL-60 [5], the “fold change (FC)” value came out at 7. The IC50 in the assay on HL-60 [1] amounted to 2.1 µM. Moreover, the “growth inhibition (GI)” value in the assay on HL-60 [8] was “Active”.

With `C[C@@H]1CC[C@@]2(OC1)O[C@H]1C[C@H]3[C@@H]4CC(=O)[C@@]5(O)C[C@@H](O[C@@H]6O[C@H](CO)[C@@H](O)[C@H](O)[C@H]6O)CC[C@]5(C)[C@H]4CC[C@]3(C)[C@H]1[C@@H]2C`, the half-inhibitory concentration (IC50) in the assay on HL-60 [1] was greater than 100 µM. `C[C@@H]1CC[C@@]2(OC1)O[C@H]1C[C@H]3[C@@H]4CC[C@H]5C[C@@H](O[C@@H]6O[C@H](CO)[C@@H](O)[C@H](O)[C@H]6O)CC[C@]5(C)[C@H]4CC(=O)[C@]3(C)[C@H]1[C@@H]2C`: in the assay with HL-60 [1], the IC50 is greater than 100 µM. The same measure, in the same setting: the figure for `C[C@@H]1CC[C@@]2(OC1)O[C@H]1C[C@H]3[C@@H]4CC=C5C[C@@H](O[C@@H]6O[C@H](CO)[C@@H](O[C@@H]7O[C@@H](C)[C@H](O)[C@@H](O)[C@H]7O)[C@H](O)[C@H]6O[C@@H]6O[C@@H](C)[C@H](O)[C@@H](O)[C@H]6O)CC[C@]5(C)[C@H]4CC[C@]3(C)[C@H]1[C@@H]2C` [DIOSCIN] is 3.8 µM; for `C[C@@H]1CC[C@@]2(OC1)O[C@H]1C[C@H]3[C@@H]4CC[C@H]5C[C@@H](O[C@@H]6O[C@H](CO[C@@H]7O[C@@H](C)[C@H](O)[C@@H](O)[C@H]7O)[C@@H](O[C@@H]7O[C@@H](C)[C@H](O)[C@@H](O)[C@H]7O)[C@H](O)[C@H]6O)CC[C@]5(C)[C@H]4CC(=O)[C@]3(C)[C@H]1[C@@H]2C` it is greater than 100 µM. With `C[C@@H]1CC[C@@]2(OC1)O[C@H]1C[C@H]3[C@@H]4CC[C@H]5C[C@@H](O[C@@H]6O[C@H](CO)[C@@H](O[C@@H]7O[C@@H](C)[C@H](O)[C@@H](O)[C@H]7O)[C@H](O)[C@H]6O[C@@H]6O[C@@H](C)[C@H](O)[C@@H](O)[C@H]6O)CC[C@]5(C)[C@H]4CC(=O)[C@]3(C)[C@H]1[C@@H]2C`, the IC50 in the assay on HL-60 [1] came to 4.3 µM.

Take `C[C@@H]1CC[C@@]2(OC1)O[C@H]1C[C@H]3[C@@H]4CC(=O)[C@@]5(O)C[C@@H](O[C@@H]6O[C@H](CO[C@@H]7O[C@@H](C)[C@H](O)[C@@H](O)[C@H]7O)[C@@H](O[C@@H]7O[C@@H](C)[C@H](O)[C@@H](O)[C@H]7O)[C@H](O)[C@H]6O)CC[C@]5(C)[C@H]4CC[C@]3(C)[C@H]1[C@@H]2C`: in the assay on HL-60 [1], the IC50 was greater than 100 µM. Still for that read-out and setting: the figure for `C[C@@H]1CC[C@@]2(OC1)O[C@H]1C[C@H]3[C@@H]4CC[C@H]5C[C@@H](O[C@@H]6O[C@@H]7CO[C@@H](c8ccccc8)O[C@H]7[C@H](OC(=O)C(C)(C)C)[C@H]6O)CC[C@]5(C)[C@H]4CC(=O)[C@]3(C)[C@H]1[C@@H]2C` is 45 µM; for `C[C@@H]1CC[C@@]2(OC1)O[C@H]1C[C@H]3[C@@H]4CC[C@H]5C[C@@H](O[C@@H]6O[C@H](COC(=O)C(C)(C)C)[C@@H](O)[C@H](OC(=O)C(C)(C)C)[C@H]6O)CC[C@]5(C)[C@H]4CC(=O)[C@]3(C)[C@H]1[C@@H]2C` it is 12 µM.
